# According to ChEMBL document CHEMBL2346587, “Design, synthesis, and evaluation of a water-soluble antofine analogue with high antiproliferative and antitumor activity” (Bioorg Med Chem, 2013):
# Calls of active or inactive are those of the source. The rule behind the calls is not given here.
# Key:
# SNU-638 = assay: Cytotoxicity against human SNU638 cells after 72 hrs by SRB assay; assay type: functional, cell-based; conditions: SNU-638, 72 h
# Outline: (§1)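 SRB growth assay: 5 × 10^3 cells/well exposed to a concentration series for 72 h; fixed in 10% TCA 30 min at 4 °C, stained with 0.4% SRB in 1% acetic acid 30 min, dye dissolved in 10 mM Tris pH 10.0, absorbance at 515 nm. Viability relative to vehicle control; IC50 by non-linear regression; at least three experiments. A549-Pa is a paclitaxel-resistant A549 subline.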
# HCT-15 = assay: Cytotoxicity against human HCT15 cells after 72 hrs by SRB assay; assay type: functional, cell-based; conditions: HCT-15, 72 h; outline: as §1
# A549 [1] = assay: Cell cycle arrest in human A549 cells assessed as accumulation at G0/G1 phase at 50 nM after 24 hrs by flow cytometry (reference value: 62.38 %); assay type: functional
# A549 [2] = assay: Cell cycle arrest in human A549 cells assessed as accumulation at G0/G1 phase at 100 nM after 24 hrs by flow cytometry (reference value: 62.38 %); assay type: functional
# A549 [3] = assay: Antitumor activity against human A549 cells xenografted in athymic nu/nu BALB/c mouse assessed as inhibition of Ki-67 expression at 5 to 10 mg/kg, ip administered 35 days post-implantation 3 times a week by immunohistochemistry; assay type: functional, organism-based
# Outline: (§2)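 Female athymic BALB/c nu/nu mice, six weeks old; 2 × 10^6 A549 or A549-Pa cells in 0.1 mL RPMI injected s.c. into right flank on day 0. Dosing began at 95–100 mm3 tumour volume: drug in 1% cremophore in PBS given i.p. three times weekly; controls got vehicle; five mice/group. Tumour volume tracked every 3–5 days; tumours excised and weighed at end; sections immunostained for Ki-67.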
# A549 [4] = assay: Antitumor activity against paclitaxel-resistant human A549 cells xenografted in athymic nu/nu BALB/c mouse assessed as inhibition of Ki-67 expression at 5 to 10 mg/kg, ip administered 35 days post-implantation 3 times a week by immunohistochemistry; assay type: functional, organism-based; outline: as §2
# A549 [5] = assay: Antitumor activity against paclitaxel-resistant human A549 cells xenografted in ip dosed athymic nu/nu BALB/c mouse assessed as inhibition of P-gp expression administered 35 days post-implantation 3 times a week by immunohistochemistry; assay type: functional, organism-based
# Outline: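 A549-Pa (paclitaxel-resistant) xenografts in female athymic BALB/c nu/nu mice, grown s.c. in right flank and treated i.p. three times weekly in 1% cremophore/PBS once tumours reached 95–100 mm3. Excised tumour sections incubated overnight at 4 °C with P-glycoprotein antibody, detected by HRP-polymer system, hematoxylin counterstain, viewed by microscopy.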
# [6] = molecular target: T1, ATP-dependent translocase ABCB1 (Homo sapiens, UniProt P08183); assay: Inhibition of P-gp activity in human paclitaxel-resistant A549 cells potentiation of 5 uM paclitaxel-induced cytotoxicity at 0.1 uM by SRB assay; assay type: cell-based; conditions: a549, 0.1 µM
# Outline: (§3)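 A549-Pa cells plated at 5 × 10^4 cells/well and co-treated for 48 h with the compound (0–200 nM) plus paclitaxel or gefitinib; growth inhibition by SRB assay. Combination index computed at the 50% inhibition level as CI = D1/(Dx)1 + D2/(Dx)2, comparing combined versus single-agent concentrations.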
# [7] = molecular target: T1, ATP-dependent translocase ABCB1; assay: Inhibition of P-gp activity in paclitaxel-resistant human A549 cells potentiation of 2.5 uM paclitaxel-induced cytotoxicity at 0.05 uM by SRB assay; assay type: cell-based; conditions: a549, 0.05 µM; outline: as §3
# A549 [8] = assay: Inhibition of P-gp protein expression level in human paclitaxel-resistant A549 cells at 50 to 200 nM after 48 hrs by Western blot analysis; assay type: functional, cell-based
# Outline: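 A549-Pa cells, with parent A549 for comparison, were exposed to compound for 48 h. Lysates were made in boiling SDS sample buffer and protein measured by BCA. Equal protein (25–50 µg) was run on 8–15% SDS-PAGE, transferred to PVDF and blocked in 5% milk/PBST. Anti-P-gp primary was applied overnight at 4 °C, then secondary antibody and ECL detection.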
# A549 [9] = assay: Inhibition of AKT/mTOR signaling in human A549 cells assessed as inhibition of eIF4E phosphorylation at 50 to 400 nM after 24 hrs by Western blot analysis; assay type: cell-based
# Outline: (§4)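 A549 cells plated at 3 × 10^5 per 60 mm dish, grown 24 h, then exposed to a concentration series for 24 h. Lysed in boiling SDS sample buffer with NaF and orthovanadate; protein by BCA; 25–50 µg run on 8–15% SDS-PAGE, transferred to PVDF, blocked in 5% milk/PBST, primary antibodies overnight at 4 °C, secondary 1–2 h, ECL detection.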
# A549 [10] = assay: Inhibition of AKT/mTOR signaling in human A549 cells assessed as inhibition of 4E-BP1 phosphorylation at 50 to 400 nM after 24 hrs by Western blot analysis; assay type: cell-based; outline: as §4
# A549 [11] = assay: Inhibition of AKT-mediated mTOR phosphorylation at Ser2448 residue in human A549 cells at 50 to 400 nM after 24 hrs by Western blot analysis; assay type: cell-based; outline: as §4
# A549 [12] = assay: Inhibition of AKT phosphorylation at T308 residue in human A549 cells at 50 to 400 nM after 24 hrs by Western blot analysis; assay type: cell-based; outline: as §4
# A549 [13] = assay: Effect on CDK2 protein expression at G0/G1 phase in human A549 cells at 50 to 400 nM after 24 hrs by Western blot analysis; assay type: functional, cell-based; outline: as §4
# A549 [14] = assay: Inhibition of AKT/c-myc signaling in human A549 cells assessed as reduction in CDK4 protein expression at 50 to 400 nM after 24 hrs by Western blot analysis; assay type: cell-based; outline: as §4
# A549 [15] = assay: Cell cycle arrest in human A549 cells assessed as accumulation at sub-G1 phase at 400 nM after 24 hrs by flow cytometry (reference value: 1.40 %); assay type: functional
# A549 [16] = assay: Cell cycle arrest in human A549 cells assessed as accumulation at sub-G1 phase at 200 nM after 24 hrs by flow cytometry (reference value: 1.40 %); assay type: functional
# A549 [17] = assay: Cell cycle arrest in human A549 cells assessed as accumulation at sub-G1 phase at 50 nM after 24 hrs by flow cytometry (reference value: 1.40 %); assay type: functional
# A549 [18] = assay: Cell cycle arrest in human A549 cells assessed as accumulation at G2/M phase at 100 nM after 24 hrs by flow cytometry (reference value: 22.84 %); assay type: functional
# A549 [19] = assay: Cell cycle arrest in human A549 cells assessed as accumulation at G2/M phase at 200 nM after 24 hrs by flow cytometry (reference value: 22.84 %); assay type: functional
# A549 [20] = assay: Cell cycle arrest in human A549 cells assessed as accumulation at G2/M phase at 50 nM after 24 hrs by flow cytometry (reference value: 22.84 %); assay type: functional
# A549 [21] = assay: Cell cycle arrest in human A549 cells assessed as accumulation at S phase at 50 nM after 24 hrs by flow cytometry (reference value: 13.38 %); assay type: functional
# A549 [22] = assay: Cell cycle arrest in human A549 cells assessed as accumulation at G0/G1 phase at 400 nM after 24 hrs by flow cytometry (reference value: 62.38 %); assay type: functional
# A549 [23] = assay: Cell cycle arrest in human A549 cells assessed as accumulation at G0/G1 phase at 200 nM after 24 hrs by flow cytometry (reference value: 62.38 %); assay type: functional
# T1 sequence (P08183 whole entry): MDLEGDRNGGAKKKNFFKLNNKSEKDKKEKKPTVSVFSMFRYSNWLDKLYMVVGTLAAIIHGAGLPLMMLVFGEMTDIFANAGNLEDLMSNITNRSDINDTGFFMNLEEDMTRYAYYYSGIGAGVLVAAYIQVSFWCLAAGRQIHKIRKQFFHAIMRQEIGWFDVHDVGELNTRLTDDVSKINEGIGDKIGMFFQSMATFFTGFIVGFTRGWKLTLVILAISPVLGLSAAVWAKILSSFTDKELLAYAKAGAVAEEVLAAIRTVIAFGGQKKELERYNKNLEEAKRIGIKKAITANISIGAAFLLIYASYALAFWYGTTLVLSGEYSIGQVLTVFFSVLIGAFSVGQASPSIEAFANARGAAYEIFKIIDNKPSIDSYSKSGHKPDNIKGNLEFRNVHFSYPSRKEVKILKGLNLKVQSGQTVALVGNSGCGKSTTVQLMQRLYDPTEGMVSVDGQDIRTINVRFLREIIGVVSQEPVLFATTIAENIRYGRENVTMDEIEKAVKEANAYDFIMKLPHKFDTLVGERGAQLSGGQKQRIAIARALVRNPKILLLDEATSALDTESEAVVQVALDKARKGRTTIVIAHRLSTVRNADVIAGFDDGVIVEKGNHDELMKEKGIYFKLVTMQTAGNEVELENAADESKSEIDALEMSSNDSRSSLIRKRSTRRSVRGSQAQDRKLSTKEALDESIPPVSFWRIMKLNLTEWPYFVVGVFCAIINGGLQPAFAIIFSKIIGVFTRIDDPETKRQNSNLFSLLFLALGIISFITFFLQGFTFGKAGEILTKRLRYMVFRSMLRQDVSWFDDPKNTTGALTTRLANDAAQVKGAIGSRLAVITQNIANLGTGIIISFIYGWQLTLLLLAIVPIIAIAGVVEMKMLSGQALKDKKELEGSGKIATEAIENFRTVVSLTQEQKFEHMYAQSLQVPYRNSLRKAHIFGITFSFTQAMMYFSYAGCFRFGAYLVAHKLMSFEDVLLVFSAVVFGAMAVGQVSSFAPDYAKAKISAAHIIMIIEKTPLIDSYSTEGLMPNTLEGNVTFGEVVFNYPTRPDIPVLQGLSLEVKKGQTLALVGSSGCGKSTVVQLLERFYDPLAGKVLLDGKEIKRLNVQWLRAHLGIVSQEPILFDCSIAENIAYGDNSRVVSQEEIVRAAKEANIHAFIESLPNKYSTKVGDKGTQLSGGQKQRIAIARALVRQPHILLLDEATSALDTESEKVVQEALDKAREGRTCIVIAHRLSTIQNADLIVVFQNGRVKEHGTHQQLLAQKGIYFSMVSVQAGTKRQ
smiles,measurement,setting,value
COc1ccc2c3c(c4cc(OC)c(OC)cc4c2c1)C[C@@]1(CO)CCCN1C3,IC50,SNU-638,80 nM
same,IC50,HCT-15,160 nM
same,Activity,A549 [1],66.07%
same,Activity,A549 [2],68.38%
same,inhibition,A549 [3],Active
same,inhibition,A549 [4],Active
same,inhibition,A549 [5],Dose-dependent effect
same,fractional inhibitory concentration index (FICI),[6],0.391
same,fractional inhibitory concentration index (FICI),[7],0.242
same,inhibition,A549 [8],Active
same,inhibition,A549 [9],Active
same,inhibition,A549 [10],Active
same,inhibition,A549 [11],Active
same,inhibition,A549 [12],Active
same,Activity,A549 [13],inactive
same,inhibition,A549 [14],Active
same,Activity,A549 [15],1.21%
same,Activity,A549 [16],1.29%
same,Activity,A549 [17],1.13%
same,Activity,A549 [18],18.53%
same,Activity,A549 [19],18.33%
same,Activity,A549 [20],20.71%
same,Activity,A549 [21],12.08%
same,Activity,A549 [22],67.01%
same,Activity,A549 [23],69.43%
